pIC50: −log10 of the molar value. Calls of active or inactive are those of the source. The calls are words filed in the database; no cut-off is given here.
Tests used:
DU-145 [1] = test: Induction of apoptosis in human DU145 cells assessed as increase in Bax to Bcl2 ratio at 0.08 to 0.32 uM after 24 hrs by Western blot analysis; type: functional, cell-based
Method in brief: (§1)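 DU-145 cells (5 × 10^5/well) in 10% FCS Ham's F-12K overnight, treated in duplicate with compound or vehicle 24 h; lysed (Tris pH 8, EGTA, NaCl, NP-40, Triton X-100), protein by BCA. Blots blocked in 5% milk, probed for AKT, p-AKT Ser473, mTOR, p-mTOR Ser2448, Bax, Bcl-2, β-actin; ECL detection, densitometry relative to control; three separate experiments.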

DU-145 [2] = test: Effect on Akt protein expression in human DU145 cells at 0.08 to 0.32 uM after 24 hrs by Western blot analysis; type: functional, cell-based; method in brief: as §1
[3] = biological target: Serine/threonine-protein kinase mTOR (Homo sapiens) (UniProt P42345); test: Reduction in phosphorylated mTOR protein expression in human DU145 cells at 0.08 to 0.32 uM after 24 hrs by Western blot analysis; type: functional, cell-based; settings: DU-145; method in brief: as §1
[4] = Half life in human liver microsomes by LC-MS/MS analysis; type: ADME
Method in brief: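 Human liver microsomes at 0.2 mg/mL protein in 100 mM potassium phosphate−MgCl2 buffer pH 7.4, compound 5 μM with NADPH system at 37 °C; stopped with acetonitrile at 0, 5, 10, 15, 30, 60 min. After centrifugation, remaining compound quantified by LC−MS/MS to derive t1/2; mean ± SD.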

DU-145 [5] = test: Antiproliferative activity against human DU145 cells at 2 uM after 72 hrs by CCK8 assay; type: functional; settings: DU-145, 72 h
Method in brief: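 DU-145 screening at single concentration 2 μM for 72 h, proliferation by CCK-8 (cells 5 × 10^3/well in 10% FCS DMEM). Percent inhibition vs untreated, background-corrected; mean ± SD from three independent experiments.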

DU-145 [6] = test: Antiproliferative activity against human DU145 cells after 72 hrs by CCK8 assay; type: functional, cell-based; settings: DU-145, 72 h
Method in brief: (§2)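 CCK-8 assay: DU-145, H460, Bxpc-3, BEL-7404 and nontumor WPMY-1 cells seeded at 5 × 10^3 cells/well in 10% FCS DMEM overnight, then exposed in triplicate to 0.041−10 μM for 72 h. CCK-8 added for final 30 min, absorbance 450 nm; inhibition relative to medium-only controls after background subtraction; IC50 as concentration giving 50% inhibition.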

[7] = Antiproliferative activity against human H460 cells after 72 hrs by CCK8 assay; type: functional, cell-based; settings: NCI-H460, 72 h; method in brief: as §2
Mus musculus [8] = test: Acute toxicity in ICR mouse assessed as mortality at 640 mg/kg, oral gavage after 1 hr; type: organism-based; settings: in vivo
Method in brief: (§3)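 ICR mice of both sexes, 7 weeks old, held under SPF conditions. Each got one gavage dose (800, 640, 512, 409.6 or 327.8 mg/kg) or vehicle, n = 8 per group. Deaths were recorded at 1 h, 4 h, 3 d and 4–14 d. Behaviour, water and food intake, body weight and activity were followed to day 14. LD50 given with 95% confidence limits.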

Mus musculus [9] = test: Acute toxicity in ICR mouse assessed as mortality at 640 mg/kg, oral gavage after 4 hrs; type: organism-based; settings: in vivo; method in brief: as §3
Mus musculus [10] = test: Acute toxicity in ICR mouse assessed as mortality at 640 mg/kg, oral gavage after 4 to 14 days; type: organism-based; settings: in vivo; method in brief: as §3
Mus musculus [11] = test: Acute toxicity in ICR mouse assessed as mortality at 512 mg/kg, oral gavage after 1 hr; type: organism-based; settings: in vivo; method in brief: as §3
Mus musculus [12] = test: Acute toxicity in ICR mouse assessed as mortality at 409.6 mg/kg, oral gavage after 4 hrs; type: organism-based; settings: in vivo; method in brief: as §3
Mus musculus [13] = test: Acute toxicity in ICR mouse assessed as mortality at 409.6 mg/kg, oral gavage after 4 to 14 days; type: organism-based; settings: in vivo; method in brief: as §3
Mus musculus [14] = test: Acute toxicity in ICR mouse assessed as mortality at 327.8 mg/kg, oral gavage after 4 hrs; type: organism-based; settings: in vivo; method in brief: as §3
Mus musculus [15] = test: Acute toxicity in ICR mouse assessed as mortality at 327.8 mg/kg, oral gavage after 3 days; type: organism-based; settings: in vivo, 72 h; method in brief: as §3
Mus musculus [16] = test: Acute toxicity in ICR mouse assessed as mortality at 327.8 mg/kg, oral gavage after 4 to 14 days; type: organism-based; settings: in vivo; method in brief: as §3
Mus musculus [17] = test: Acute toxicity in ICR mouse assessed as total mortality at 800 mg/kg, oral gavage up to 14 days; type: organism-based; settings: in vivo, 336 h; method in brief: as §3
[18] = Acute toxicity in ICR mouse assessed as survival at 409.6 mg/kg, oral gavage on day 14; type: organism-based; settings: in vivo; method in brief: as §3
[19] = Acute toxicity in ICR mouse assessed as survival at 327.8 mg/kg, oral gavage on day 14; type: organism-based; settings: in vivo; method in brief: as §3
DU-145 [20] = test: Anticancer activity against human DU145 cells xenografted in BALB/c mouse assessed as decrease in tumor growth at 8.5 mg/kg, oral gavage for 21 days relative to vehicle treated control; type: functional; settings: DU-145, po, 504 h
Method in brief: (§4)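 Male BALB/c nude mice (6−8 weeks, 18−22 g) implanted subcutaneously on right axillary flank with 2 × 10^6 DU-145 cells in 0.1 mL saline. At 100 ± 30 mm3 tumors, randomized (n = 5/group) to daily gavage for 21 days; vehicle DMSO/Cremphor EL/PBS 1:1:8. Tumor volume every 3 days; tumors excised and weighed at end; TGI from mean tumor weights vs vehicle; body weight tracked.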

DU-145 [21] = test: Anticancer activity against human DU145 cells xenografted in BALB/c mouse assessed as decrease in tumor growth at 17 mg/kg, oral gavage for 21 days relative to vehicle treated control; type: functional; settings: DU-145, po, 504 h; method in brief: as §4
Mus musculus [22] = test: Toxicity in human DU145 cells xenografted in BALB/c mouse assessed as change in body weight at 8.5 mg/kg, oral gavage for 21 days relative to vehicle treated control; type: organism-based, DU-145; settings: in vivo, 504 h; method in brief: as §4
Mus musculus [23] = test: Toxicity in human DU145 cells xenografted in BALB/c mouse assessed as change in body weight at 17 mg/kg, oral gavage for 21 days relative to vehicle treated control; type: organism-based, DU-145; settings: in vivo, 504 h; method in brief: as §4
DU-145 [24] = test: Induction of cell cycle arrest in human DU145 cells assessed as cells accumulation at G0/G1 phase at 0.08 uM after 24 hrs by propidium iodide staining-based flow cytometry (reference value: 54%); type: functional
DU-145 [25] = test: Induction of cell cycle arrest in human DU145 cells assessed as cells accumulation at G2/M phase at 0.08 uM after 24 hrs by propidium iodide staining-based flow cytometry (reference value: 22%); type: functional
DU-145 [26] = test: Induction of apoptosis in human DU145 cells assessed as chromatin condensation and fragmentation at 0.08 to 0.32 uM after 24 hrs by Hoechst staining-based fluorescence microscopy; type: functional, cell-based
Method in brief: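 DU-145 cells exposed 24 h to compound or vehicle (0.1% DMSO), fixed in methanol 30 min, stained with 1 mg/mL Hoechst 33258, and scored under fluorescence microscope for chromatin condensation and nuclear fragmentation; three separate experiments.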

Cytochrome P450 3A4 = Cytochrome P450 3A4 (Homo sapiens, UniProt P08684); test: Inhibition of CYP3A4 in human liver microsomes using midazolam as substrate after 1 hr by LC-MS/MS analysis
Chain of Cytochrome P450 3A4 (P08684 whole entry): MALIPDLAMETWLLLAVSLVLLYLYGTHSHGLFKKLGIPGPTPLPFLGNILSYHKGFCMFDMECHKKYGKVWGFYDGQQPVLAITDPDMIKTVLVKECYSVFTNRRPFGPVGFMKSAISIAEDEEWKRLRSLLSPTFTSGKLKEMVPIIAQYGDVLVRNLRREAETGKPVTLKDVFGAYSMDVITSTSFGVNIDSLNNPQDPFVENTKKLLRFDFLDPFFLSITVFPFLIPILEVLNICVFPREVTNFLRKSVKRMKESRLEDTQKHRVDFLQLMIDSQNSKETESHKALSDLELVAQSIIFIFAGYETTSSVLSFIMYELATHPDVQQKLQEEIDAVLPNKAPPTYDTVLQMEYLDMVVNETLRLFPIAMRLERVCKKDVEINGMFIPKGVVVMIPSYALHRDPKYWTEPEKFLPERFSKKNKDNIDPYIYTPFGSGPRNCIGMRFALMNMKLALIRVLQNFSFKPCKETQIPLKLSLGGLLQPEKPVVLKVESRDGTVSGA

What does the source list for `CC1(C)CC[C@]23CC[C@@]4(C)[C@]5(C)CC[C@H]6C(C)(C)C(=O)C(C#N)=C[C@]6(C)C5=CC(=O)[C@@]4([C@@H]2C1)N(C1CCCCC1)C3=O`?
Activity (DU-145 [1]): Active; Activity (DU-145 [2]): inactive; inhibition [3]: Active; half-life [4]: 39 min; inhibition at 2 µM (DU-145 [5]): 75%; pIC50 (DU-145 [6]): 6.41; pIC50 [7]: 6.42; Activity (Mus musculus [8]): Non-toxic; Activity (Mus musculus [9]): Non-toxic; Activity (Mus musculus [10]): Non-toxic; Activity (Mus musculus [11]): Non-toxic; Activity (Mus musculus [12]): Non-toxic; Activity (Mus musculus [13]): Non-toxic; Activity (Mus musculus [14]): Non-toxic; Activity (Mus musculus [15]): Non-toxic; Activity (Mus musculus [16]): Non-toxic; Activity (Mus musculus [17]): Toxic; survival at 14 day [18]: 88%; survival at 14 day [19]: 100%; inhibition in vivo at 8.5 mg/kg (DU-145 [20]): 30%; inhibition in vivo at 17 mg/kg (DU-145 [21]): 62%; Activity (Mus musculus [22]): Non-toxic; Activity (Mus musculus [23]): Non-toxic; Activity (DU-145 [24]): 56%; Activity (DU-145 [25]): 19%; Activity (DU-145 [26]): Active; pIC50 (Cytochrome P450 3A4): 6.03
